Active and inactive are the calls of the source. No cut-off for these calls is given here.
How the values were obtained:
[1] = Drug uptake in tumor of BALB/c mouse xenografted with […] cells at 0.25 umol/kg, iv measured at 24 hrs by fluorescence imaging; assay type: ADME, organism-based, Neoplasm; conditions: in vivo, dose 0.25 µmol/kg
How it was run: (§1)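 Subcutaneous Colon 26 tumors (~50 mm3) on the shoulder of BALB/c mice, 3 mice/group. Photosensitizer 0.25 μmol/kg iv in 1% Tween 80/D5W. Under isoflurane, Maestro spectral imaging used the Deep Red filter set (Ex 671–705 nm, Em 750 nm long-pass, 2 s exposure). Images taken at 4, 8, 12, 24 and 48 h; unmixed tumor signal quantified.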

Colon 26 [2] = assay: Photodynamic therapy against […] cells assessed as reduction in cell viability at 0.025 uM incubated for 24 hrs followed by exposure to light at 787 nm in the range of 0-1.0 J/cm2 irradiation by MTT assay; assay type: functional, cell-based
How it was run: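 Murine Colon 26 cells (3600/well) exposed to 0.025 μM photosensitizer for 24 h. Irradiated at 787 nm from a tunable dye laser, 0–1.0 J/cm2 at 3.2 mW/cm2. MTT added 48 h after light. Blank-subtracted OD divided by untreated OD for each light dose gave percent survival. Single experiment in triplicate.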

Colon 26 [3] = assay: (§2) Photodynamic therapy against […] cells xenografted in BALB/c mouse assessed as reduction tumor volumes by measuring tumor cure response at 0.25 umol/kg, iv exposed to laser light at 787 nm at a dose of 135 J/cm2 and 35 mW/cm2 after 24 hrs post dose measured at day 60 post dose; assay type: functional; conditions: dose 0.25 µmol/kg, time 60.0 day
[4] = Photosensitizing activity in mouse Colon 26 cells assessed as induction of STAT3 cross-linking at 15 nM incubated for 24 hrs followed exposure to irradiation at 797 nm light (3 J/cm2) by Western blotting analysis
[5] = Photosensitizing activity in mouse Colon 26 cells assessed as induction of STAT3 cross-linking at 250 nM incubated for 24 hrs followed exposure to irradiation at 797 nm light (3 J/cm2) by Western blotting analysis
[6] = Photosensitizing activity in mouse Colon 26 cells assessed as induction of STAT3 cross-linking at 60 nM incubated for 24 hrs followed exposure to irradiation at 797 nm light (3 J/cm2) by Western blotting analysis
[7] = Photosensitizing activity in mouse Colon 26 cells assessed as induction of STAT3 cross-linking at 125 nM incubated for 24 hrs followed exposure to irradiation at 797 nm light (3 J/cm2) by Western blotting analysis
Colon 26 [8] = assay: Photodynamic therapy against […] cells assessed as reduction in cell viability at 0.1 to 0.4 uM incubated for 24 hrs followed by exposure to 0.25J/cm2 irradiation by MTT assay; assay type: functional, cell-based; conditions: dose 0.1-0.4 µM
How it was run: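 Murine Colon 26 cells (3600/well) exposed to a range of photosensitizer concentrations for 24 h, then irradiated at 787 nm, 0.25 J/cm2 (3.2 mW/cm2). MTT readout 48 h after light. Percent survival taken relative to untreated cells after blank subtraction. Experiments done in triplicate.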

Mus musculus = assay: Photosensitizing activity in BALB/c mouse implanted with mouse Colon 26 cells assessed as induction of STAT3 cross-linking at 0.47 umol/kg, iv for 24 hrs followed by exposure to laser light at 787 nm by Western blotting analysis; conditions: BALB/c m, dose 0.47 µmol/kg
Colon 26 [9] = assay: Photodynamic therapy against […] cells xenografted in BALB/c mouse assessed as reduction tumor volumes by measuring tumor response at 0.25 umol/kg, iv exposed to laser light at 787 nm at a dose of 135 J/cm2 and 35 mW/cm2 after 48 hrs post dose measured at day 60 post dose; assay type: functional, organism-based; conditions: dose 0.25 µmol/kg, time 60.0 day
[10] = Drug uptake in tumor of BALB/c mouse xenografted with […] cells at 0.25 umol/kg, iv measured after 4 hrs by fluorescence imaging; assay type: ADME, organism-based, Neoplasm; conditions: in vivo, dose 0.25 µmol/kg; how it was run: as §1
[11] = Photosensitizing activity in mouse Colon 26 cells assessed as induction of STAT3 cross-linking at 30 nM incubated for 24 hrs followed exposure to irradiation at 797 nm light (3 J/cm2) by Western blotting analysis
Colon 26 [12] = assay: Photodynamic therapy against […] cells xenografted in BALB/c mouse assessed as reduction tumor volumes by measuring tumor response at 0.25 umol/kg, iv exposed to laser light at 787 nm at a dose of 135 J/cm2 and 35 mW/cm2 after 12 hrs post dose measured at day 60 post dose; assay type: functional, organism-based; conditions: dose 0.25 µmol/kg, time 60.0 day
[13] = Drug uptake in tumor of BALB/c mouse xenografted with […] cells at 1 umol/kg, iv measured after 24 to 48 hrs using 14C-labeled cpd by scintillation counting method; assay type: ADME, organism-based, Neoplasm; conditions: in vivo, time 24-48 hrs, dose 1 µmol/kg
How it was run: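 Colon 26 tumor-bearing BALB/c mice (~50 mm3) received 14C-labeled compound 1.0 μmol/kg iv (0.1 μCi/mouse), 3 mice/time point. Mice euthanized at 24, 48 and 72 h; tumor and muscle removed, weighed and solubilized overnight at 50 °C. Radioactivity counted; results given as mean cpm/g tissue ± SD.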

[14] = Drug uptake in tumor of BALB/c mouse xenografted with […] cells at 0.25 umol/kg, iv measured after 24 by fluorescence imaging; assay type: ADME, organism-based, Neoplasm; conditions: in vivo, 24 h, dose 0.25 µmol/kg; how it was run: as §1
Colon 26 (mouse) = assay: Drug uptake in tumor of BALB/c mouse xenografted with mouse Colon 26 cells at 0.25 umol/kg, iv measured after 24 hrs followed by exposure to 787 nm light and stoppage of irradiation at regular intervals up to 30 mins by fluorescence imaging based IVIS spectrum-CT method; conditions: in vivo, at 0.25 µmol/kg
[15] = Skin phototoxicity in BALB/c mouse assessed as foot response at 0.25 umol/kg, iv after 24 to 96 hrs post dose followed by mouse restrainment and one hind foot illumination with solar light for 30 mins; assay type: organism-based, BALB/c m; conditions: in vivo, 0.5 h, time 24-96 hrs, dose 0.25 µmol/kg
How it was run: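 Non-tumor BALB/c mice given photosensitizer 0.25 μmol/kg iv. At 24, 48, 72 or 96 h (3 mice/group), one hind foot was illuminated for 30 min; the other foot served as control. Edema, erythema, epilation and desquamation scored 0 (normal) to 3 (loss of foot), followed for 4 more days.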

[16] = as §2; assay type: functional; parameters: scale not given: the % may be the effect or the level left; conditions: dose 0.25 µmol/kg; time 60 day
[17] = Stability in mouse Colon 26 cells culture media assessed as hydrolysis of methyl ester to carboxylic acid incubated for 24 hrs by TLC analysis; conditions: colon 26, 24 h
[18] = Drug uptake in tumor of BALB/c mouse xenografted with mouse 4T1 cells at 0.25 umol/kg, iv measured after 24 hrs by fluorescence imaging based IVIS spectrum-CT method; assay type: ADME, organism-based, BALB/c m, Neoplasm; conditions: in vivo, dose 0.25 µmol/kg
How it was run: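 BALB/c mice (3/group) were given 4T1-luc cells iv to seed lung tumors, and bioluminescence was imaged at day 9. Photosensitizer 0.25 μmol/kg iv, then fluorescence imaging at 24 h on IVIS Spectrum-CT (Ex 785 nm, Em >830 nm). The fluorescence image was merged with bioluminescence.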

SMILES	Drug uptake [1]	Activity (Colon 26 [2])	Activity (Colon 26 [3])	Activity [4] [%]	Activity [5] [%]	Activity [6] [%]	Activity [7] [%]	Activity (Colon 26 [8])	Activity (Mus musculus)	Activity (Colon 26 [9])	Activity [11] [%]	further results
CCCCO[C@@H](C)c1c(C)c2cc3nc(c4c5[nH]c(cc6nc(cc1[nH]2)[C@H](C)[C@H]6CC)c(C)c5C(=O)N(CCCC)C4=O)[C@@H](CCC(=O)OC)[C@@H]3C	Active	Active	Active	–	–	–	–	–	–	–	–	–
CCCCOC(C)c1c(C)c2cc3nc(c4c5[nH]c(cc6nc(cc1[nH]2)[C@H](C)[C@H]6CC)c(C)c5C(=O)N(CCCC)C4=O)[C@@H](CCC(=O)O)[C@@H]3C (some centres not stated)	–	–	–	0.3	15	5.8	9	Active	Active	inactive	1.2	Drug uptake [10]: Active; Activity (Colon 26 [12]): inactive
CCCCO[C@H](C)c1c(C)c2cc3nc(c4c5[nH]c(cc6nc(cc1[nH]2)[C@H](C)[C@H]6CC)c(C)c5C(=O)N(CCCC)C4=O)[C@@H](CCC(=O)OC)[C@@H]3C	Active	Active	Active	–	–	–	–	–	–	–	–	–
CCCCN1C(=O)c2c3nc(cc4[nH]c(cc5nc(cc6[nH]c2c(c6C)C1=O)[C@H](CC)[C@H]5C)c(C(C)O[14CH2]CCC)c4C)[C@@H](C)[C@@H]3CCC(=O)OC (some centres not stated)	–	–	–	–	–	–	–	–	–	–	–	Drug uptake [13]: Active
CCCCOC(C)c1c(C)c2cc3nc(c4c5[nH]c(cc6nc(cc1[nH]2)[C@H](C)[C@H]6CC)c(C)c5C(=O)N(CCCC)C4=O)[C@@H](CCC(=O)OC)[C@@H]3C (some centres not stated)	Active	–	–	0.1	2.4	0.5	1.5	Active	Active	inactive	0.2	Drug uptake [14]: Not Active; Drug uptake (Colon 26 (mouse)): 40%; Activity [15]: Non-Toxic; Activity [16]: 80%; Stabilty [17]: Stable; Drug uptake [18]: Active

Reference: ChEMBL document CHEMBL4680088, “Highly Effective Dual-Function Near-Infrared (NIR) Photosensitizer for Fluorescence Imaging and Photodynamic Therapy (PDT) of Cancer” (J Med Chem, 2016)
